Screening results deposited in PubChem BioAssay by several laboratories.
EP2 mod: EP2 receptor modulators, cAMP readout, primary screen, cell-based, HTRF cAMP, PGE2 stimulation. Prostaglandin E2 receptor EP2 subtype (Homo sapiens), P43116. EP2-expressing cells, cAMP HTRF FRET, PGE2 co-stimulation. induction, % at 25 µM. 260,000 compounds, 0.83% hits. AID 940, 2007;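 active = compounds whose cAMP rise, as percent of the full-agonist control response, exceeds 60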;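 note: rat C6 glioma line stably carrying human EP2 under a CMV promoter; the protocol text gives 20 µM as final concentration; 100% = response of wells given 1 µM PGE2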
GPR7 antag: GPR7 receptor antagonists, primary screen, cell-based, fluorescence, single concentration; Neuropeptides B/W receptor type 1 (Homo sapiens), P48145; GPR7-expressing cells, fluorescence antagonist assay; inhibition, % at 4.4 µM; 290,000 compounds, 1.1% hits; AID 1861, 2009; in the data active = inhibition above about 16%, passing the limit was not always enough;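 note: cells stimulated with the agonist NPW; 0% = agonist with vehicle and 100% = vehicle without agonist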
OX1R antag-1: antagonists of human orexin 1 receptor (OX1R); inhibition, % at 6.6 µM; Orexin/Hypocretin receptor type 1 (Homo sapiens), O43613; AID 485270, 2010; OX1R-expressing cells, FRET antagonist read-out; 330,000 compounds, 1.8% hits; in the data active = inhibition mostly above about 38%, no sharp cut-off; inactive = mostly below about 40%;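 note: 0% = agonist challenge alone and 100% = reference antagonist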
Target sequence (O43613 whole entry, looked up): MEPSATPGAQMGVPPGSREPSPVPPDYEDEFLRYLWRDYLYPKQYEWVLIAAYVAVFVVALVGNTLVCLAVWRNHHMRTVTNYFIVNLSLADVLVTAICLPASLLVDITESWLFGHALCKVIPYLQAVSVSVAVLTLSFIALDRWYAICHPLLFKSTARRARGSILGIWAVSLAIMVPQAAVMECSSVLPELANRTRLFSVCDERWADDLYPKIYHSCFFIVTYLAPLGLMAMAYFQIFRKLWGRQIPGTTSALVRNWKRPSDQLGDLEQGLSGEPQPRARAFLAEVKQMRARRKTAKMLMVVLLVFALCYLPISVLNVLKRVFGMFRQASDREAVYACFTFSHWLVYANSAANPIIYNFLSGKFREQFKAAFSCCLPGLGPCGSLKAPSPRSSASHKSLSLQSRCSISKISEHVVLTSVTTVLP
EP2 antag: human EP2 receptor antagonists, primary screen, TR-FRET cAMP, C6 glioma cells; Prostaglandin E2 receptor EP2 subtype (Homo sapiens), P43116; C6 glioma cells expressing human EP2; cells stimulated with saturating PGE2; inhibition, % at 25 µM; 260,000 compounds, 0.52% hits;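 active = percent inhibition above 40 after rounding to a whole number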;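 note: rat C6 glioma host cells with rolipram phosphodiesterase inhibitor present; the protocol text gives 20 µM as final concentration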
CHO parental Ca: ATP-evoked calcium signal inhibitors, parental CHO, primary screen, counter-screen for OX1R antagonist project, cell-based, fluorescence, Fluo-8 calcium dye | inhibition, % at 5.6 µM | AID 463079, 2010 | parental CHO-K1, ATP-induced calcium, Fluo-8 fluorescence | 330,000 compounds, 0.63% hits;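 active = inhibition above that plate's mean sample inhibition plus 3 SD, cut at about 26% in these data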;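 note: 0% = ATP-challenged DMSO wells and 100% = DMSO wells without ATP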
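Assay system: parental CHO cells; Read-out basis: percent inhibition of ATP-evoked calcium rise, normalized to controls; Benchmarks: ATP and no-ATP DMSO wells; Compound dosing: single nominal dose of 5.6 µM per compound; Signal: Fluo-8 calcium dye fluorescence; Also added: ATP as calcium-mobilizing challenge; Repeats: singlicate.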
OX1R antag-2: OX1R (HCRTR1) antagonists, primary screen, fluorescence, CHO/OX1R cells, Fluo-8 calcium, orexin A | 330,000 compounds, 0.43% hits | Fluo-8 calcium fluorescence | Orexin/Hypocretin receptor type 1 (Homo sapiens), O43613 | inhibition, % at 5 µM | AID 434989, 2010;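 active = inhibition above its plate's threshold, mean inhibition of all tested compounds on the plate plus 3 SD, cut at about 37% in these data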;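 note: 0% = orexin A challenge wells and 100% = SB-334867-A antagonist wells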
Active calls of the source: *; . = not tested or not shown; ! = not confirmed by another sample. Only some compounds are listed: those with a hit (about 3.7% of all), similar ones and a draw of the others.

SMILES	EP2 mod	GPR7 antag	OX1R antag-1	EP2 antag	CHO parental Ca	OX1R antag-2
C[C@H](c1ccccc1)N1CCN([C@@H](C)c2ccccc2)CC1	13	.	.	13	.	.
CCCSc1nc2ccccc2c(=O)n1-c1ccccc1C	75*	.	.	15	.	.
CCC(=O)O[C@@H]1[C@@H](OC(C)=O)[C@@]2(O)C(C[C@H](O)C2(C)C)[C@](C)(O)[C@H]2CC[C@@H]3[C@@H](O)[C@]12C[C@@]3(C)O (some centres undefined)	25	-2	0	6	-7	-4
CCC1(OC(=O)CN)C(=O)OCc2c1cc1n(c2=O)Cc2cc3ccccc3nc2-1 (centres undefined)	2	-5	56*	9	-13	-8
Nc1nc(N)c(N=Nc2ccc([As](=O)(O)O)cc2)c(=O)[nH]1	23	.	.	42*	.	.
Cc1ccc(S(=O)(=O)N[C@@H](CCCCN)C(=O)CCl)cc1	66*	.	10	17	4	0
Cc1cc(Br)ccc1N1C(=O)CC(=O)NC1=O	28	-1	12	5	-5	8
COC(=O)C1C2c3ccccc3OC1(C)N=c1s/c(=C/c3cnn(C)c3C)c(=O)n12 (centres undefined)	5	-9	13	19	-8	-10
O=C(O)CSCC(=O)O	8	.	.	11	.	.
O=[As](O)(O)c1ccc(N=Nc2ccc([As](=O)(O)O)cc2)cc1	-4	.	.	50*	.	.
O=C1NC(=O)N(Cc2ccccc2)C(=O)/C1=C/C=C/c1ccco1	-56	3	6	106*	4	6
CC1(C)CCC(C)(C)c2c1ccc(O)c2Cc1c(O)ccc2c1C(C)(C)CCC2(C)C	23	.	.	45*	.	.
O=C(O)CN1CCN(CC(=O)O)CC(=O)[O][Hg][O]C(=O)C1	-25	.	.	103*	.	.
CC[n+]1c(/C=C/N(C)c2ccccc2)sc2ccc(Cl)cc21	-27	-4	5	5	-21	-11
N#CC(C#N)=NNc1ccc(-n2ccc(C(F)(F)F)n2)cc1	-61	26*	61*	9	50*	53*
COc1ccccc1OCC(=O)N1CCN(Cc2ccc3c(c2)OCO3)CC1	-16	10	6	9	-5	-18
O=c1c2ccccc2nc(Cc2cccc([N+](=O)[O-])c2)n1-c1ccc(O)cc1	-14	-10	10	3	-17	-13
O=C1NC(=O)N(c2ccccc2F)C(=O)/C1=C/c1ccc(Sc2nc3ccccc3[nH]2)o1	28	2	17	12	38	41
CCN1C[C@]2(CO)CC[C@H](OC)[C@@]34C5C[C@H]6[C@H](OC)C5[C@](O)(C[C@H]6OC)[C@@](O)(C(OC)C23)[C@@H]14 (some centres undefined)	.	.	10	8	3	-4
COc1ccccc1N1CCN(C2CCCN(C(=O)COc3ccccc3Cl)C2)CC1 (centres undefined)	.	-4	.	.	.	.
Nc1cc[c]([Hg])cc1.Nc1nc2c(ncn2[C@H]2O[C@H](CO)[C@@H](O)[C@@H]2O)c(=[SH+])[nH]1	-43	.	.	104*	.	.
CCCCn1c(N)c(C(=O)NCc2cccs2)c2nc3ccccc3nc21	62*	10	21	2	-13	-23
O=c1c2ccccc2nc(SCC2CCCCO2)n1-c1ccccc1 (centres undefined)	64*	-13	19	7	-21	-22
CN(C)C1(CNC(=O)c2ccc(NS(=O)(=O)c3ccc(Cl)c(Cl)c3)cc2)CCCCC1	.	.	4	.	-8	-6
O=c1[nH]c(=O)n(-c2ccccc2)c(O)c1/C=C/C=Nc1ccccc1	-4	-10	16	5	0	6
SMILES	EP2 mod	GPR7 antag	OX1R antag-1	EP2 antag	CHO parental Ca	OX1R antag-2
CC(=O)Nc1ccc([As](=O)(O)c2ccc([N+](=O)[O-])cc2)cc1	6	-15	67*	5	-7	-8
C[As+](C)(c1ccc(Br)c([N+](=O)[O-])c1)c1ccc(Br)c([N+](=O)[O-])c1.O=[N+]([O-])O	20	.	.	44*	.	.
COC(=O)C1=C(c2ccccc2OCc2ccccc2)C[C@@H]2CC[C@H]1N2C(=O)NCc1cccc(F)c1	.	.	41*	.	-28	35
Fc1ccc(C[n+]2c(-c3ccccc3)cc(-c3ccccc3)cc2-c2ccccc2)cc1	.	.	19	.	23	15
CC1[C@H](C)OC(=O)CC(O)CC(O)CC(O)CCC(O)C(O)C[C@]2(O)CC(O)C(C(=O)O)C(CC(OC3O[C@H](C)[C@@H](O)[C@H](N)[C@@H]3O)/C=C/C=C/C=C/C=C/CC/C=C/C=C/[C@H](C)[C@H]1O)O2 (some centres undefined)	17	.	.	12	.	.
CC1(C)CC2(CCO1)NCCN1C(=O)CSC12 (centres undefined)	5	-1	12	9	-11	4
COc1ccc(N2C(=O)/C(=C/c3ccc(N(C)C)o3)C(=O)NC2=S)cc1	.	-10	38*	.	10	0
O=C1Nc2ccc(Br)cc2C(c2ccccc2Cl)=NC1O (centres undefined)	-13	-11	12	16	-6	-7
CC1CCC(C)(NS(=O)(=O)OCC(Cl)(Cl)Cl)CC1 (centres undefined)	.	-8	18	.	-11	-20
Cc1nc2cc(C(F)(F)F)ccc2n1C1CCN(Cc2nnnn2CCc2ccccc2)CC1	-21	20*	4	3	-5	-19
O=C(O)C[C@H]1OCC=C2CN3CC[C@]45C6=CC(=O)C(=O)C([N+](=O)[O-])=C6N[C@H]4[C@H]1[C@H]2C[C@H]35	-9	.	.	41*	.	.
Cc1nc2cc([N+](=O)[O-])ccc2c(=O)n1-c1ccccc1[N+](=O)[O-]	-35	2	53*	3	-9	-19
O=C1NC(=O)N(c2cccc(Cl)c2)C(=O)/C1=C\c1ccc(Sc2nc3ccccc3[nH]2)o1	-58	-4	9	15	39*	62*
O=c1[nH]c(=S)[nH]c(O)c1N=Nc1ccc(SC(F)F)cc1	-41	-10	36	5	0	-14
C[C@]12CCC3[C@@H](CC[C@H]4C[C@@H](O)CC[C@]34C)C1CCC2=O (some centres undefined)	.	-11	0	.	-7	-12
Cc1cccc(OCC(=O)N2CCN(Cc3ccc([N+](=O)[O-])cc3)CC2)c1	-71	13	2	17	15	-8
CCC(=NCCc1c[nH]c2ccccc12)c1c(O)n(C)c(=O)n(C)c1=O	-12	0	27	10	44*	20
COc1cc2c(cc1OC)C13CCN4CC5=CCOC6CC(=O)N2C1C6C5CC43 (centres undefined) (tested in a mixture with another compound)	8	-8	19	10	-1	-16
CC(C)OP(=O)(OC(C)C)C(O)c1ccccc1F (centres undefined)	2	-10	5	50*	8	-2
O=S(=O)(O)/C(=C\c1ccccc1)c1ccccc1 (tested in a mixture with another compound)	26	.	.	46*	.	.
